Here are results for 1 molecule from ChEMBL document CHEMBL4619773, “Chemoreactive-Inspired Discovery of Influenza A Virus Dual Inhibitor to Block Hemagglutinin-Mediated Adsorption and Membrane Fusion” (J Med Chem, 2020).

In series [1] the test system is Influenza A virus. The experiment in a line: Antiviral activity against Influenza A virus (A/Puerto Rico/8/1934(H1N1)) infected in MDCK cells assessed as inhibition of virus-induced cytopathic effect incubated for 48 hrs by crystal violet staining based assay. The class given is functional, organism-based. In outline: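 MDCK cells were infected at MOI 0.1, the inoculum was removed, and compounds were added in triplicate. After 48 h the cells were fixed in 4% formaldehyde (20 min, RT) and stained with 0.1% crystal violet (30 min). Dye was solubilized in methanol and read at 570 nm.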
A general note: Damage to the host cells serves as the signal in cytopathic effect assays.

Series [2] in a line: Tmax in mouse at 5 mg/kg, po administered as single dose. The class given is ADME, organism-based. Particulars: in vivo. In outline: (§1)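 Male Kunming mice (20–25 g) and male SD rats (180–220 g) were fasted 12 h before dosing. Compound was suspended in 0.5% CMC-Na and given by gavage (5 mg/kg mice, 3.5 mg/kg rats), or dissolved in PEG400 and given iv via tail vein (0.5 mg/kg mice, 0.35 mg/kg rats). Plasma was sampled from 5 min to 24 h and analysed by LC-MS/MS (n=3). F = AUCoral/AUCiv.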

The nature of series [3]: Oral bioavailability in mouse at 5 mg/kg administered as single dose. Particulars: in vivo. The class given is ADME, organism-based. In outline:
as §1

A short description of series [4]: Cumulative drug excretion in mouse urine at 0.5 mg/kg, iv administered as single dose measured after 72 hrs. The class given is ADME, organism-based. As to conditions: read-out: Drug excretion. In outline:
(§2)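 Single oral (gavage, 0.5% CMC-Na) or iv (tail vein, PEG400) dosing was given to male Kunming mice or Sprague Dawley rats held in metabolic cages. Urine and feces were collected at intervals to 72 h. Feces were dried, ground and homogenized in water (1:9 w/v). Samples were precipitated with acetonitrile containing internal standard and analysed by LC-MS/MS.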

A short description of series [5]: Metabolic stability in mouse liver microsomes at 2 uM after 60 mins. The class given is ADME, Microsome. As to conditions: read-out: Stability. In outline:
(§3)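 Mouse, rat or human liver microsomes (final 0.5 mg/mL protein) were preincubated with an NADPH-regenerating system in 50 mM Tris-HCl pH 7.4 at 37 °C for 5 min. Compound was added at 2 µM final and incubated at 37 °C; NADPH-free incubations served as controls. Reactions were quenched with acetonitrile plus internal standard at 60 min. Percent remaining was measured by LC-MS/MS (n=3).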
(In general: Liver microsomes are vesicles of endoplasmic reticulum, rich in cytochrome P450 enzymes.)

Series [6] is described as follows: AUC (0 to t) in rat at 3.5 mg/kg , po administered as single dose. The class given is ADME, organism-based. Particulars: in vivo. In outline:
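Male Kunming mice (20-25 g) and male Sprague Dawley rats (180-220 g) were fasted 12 h before dosing. Oral dosing was by gavage as a suspension in 0.5% sodium carboxymethyl cellulose; iv dosing was via tail vein in PEG400. Serial plasma samples were taken to 24 h, protein-precipitated with acetonitrile plus N-CH3 internal standard, and quantified by LC-MS/MS (n=3). Bioavailability = AUCoral/AUCiv.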

A short description of series [7]: Oral bioavailability in rat at 3.5 mg/kg administered as single dose. The class given is ADME, organism-based. Particulars: in vivo. In outline:
as §1

Series [8] can be described thus: Cumulative drug excretion in rat urine at 3.5 mg/kg, po administered as single dose measured after 72 hrs. The class given is ADME, organism-based. As to conditions: read-out: Drug excretion. In outline:
as §2

Series [9] is described as follows: Cumulative drug excretion in rat feces at 0.35mg/kg, iv administered as single dose measured after 72 hrs. The class given is ADME, organism-based. As to conditions: faeces, read-out: Drug excretion. In outline: as §2
A short description of series [10]: Metabolic stability in rat liver microsomes at 2 uM after 60 mins. As to conditions: read-out: Stability. The class given is ADME, Microsome. In outline: as §3
Series [11] in a line: Metabolic stability in human liver microsomes at 2 uM after 60 mins. Particulars: read-out: Stability. The class given is ADME, Microsome. In outline:
as §3

Series [12] relates to Influenza A virus. The experiment in a line: Antiviral activity against Influenza A virus (A/Puerto Rico/8/1934(H1N1)) infected in MDCK cells by HA assay. The class given is functional, organism-based. In outline: (§4)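 MDCK cells were infected at high moi (≈3.0 PFU/cell). Virus-containing supernatants were serially diluted 2-fold and mixed with an equal volume of 1% chicken red blood cells. After 60 min at 4 °C, wells were scored for button sedimentation versus opaque agglutination to give titers.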

The test system of series [13] is Influenza A virus. The experiment in a line: Antiviral activity against Influenza A virus (A/Puerto Rico/8/1934(H1N1)) infected in Kunming mouse assessed as decrease in pulmonary viral titers at 20 to 40 ug/day dosed intranasally starting 4 hrs after viral challenge and continued for 4 days by plaque assay. The class given is functional, organism-based. In outline:
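Four-week-old female Kunming mice were infected intranasally with PR8 (500 PFU/mouse in 40 µL PBS), randomized, and dosed once daily orally or intranasally. On day 4 the mice were euthanized; lungs were removed, weighed, homogenized in PBS, and titrated by plaque assay.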

Series [14] is described as follows: Toxicity in Influenza A virus (A/Puerto Rico/8/1934(H1N1)) infected Kunming mouse assessed as induction of body weight loss at 20 to 40 ug/day dosed intranasally starting 4 hrs after viral challenge and continued for 7 days by plaque assay. The class given is organism-based. As to conditions: in vivo, inhaled_or_intranasal.
A short description of series [15]: Toxicity in Kunming mouse assessed as effect on AST level at 5 to 10 mg/kg/day, po for 7 days. As to conditions: in vivo, 168 h. The class given is organism-based. In outline:
(§5)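 Male Kunming mice (20–25 g) received compound orally at 5 or 10 mg/kg/day, suspended in 0.5% sodium carboxymethyl cellulose, once daily for 7 days; controls received vehicle. Serum was collected under isoflurane 24 h after the last dose. AST, ALT, CR, BUN, LDH, CK and CK-MB were measured with commercial kits.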

Series [16] is described as follows: Toxicity in Kunming mouse assessed as effect on blood urea nitrogen level at 5 to 10 mg/kg/day, po for 7 days. The class given is organism-based. Particulars: in vivo, 168 h. In outline:
as §5

For series [17], the system named is Influenza A virus. As to the kind of experiment: Antiviral activity against Influenza A virus (A/Puerto Rico/8/1934(H1N1)) infected in MDCK cells assessed as decrease in viral titers at 50 ug/ml added during adsorption stage and measured 24 hrs post infection by HA assay. The class given is functional, organism-based. In outline:
as §4

In series [18] the test system is Influenza A virus. As to the kind of experiment: Antiviral activity against Influenza A virus (A/Puerto Rico/8/1934(H1N1)) infected in MDCK cells assessed as decrease in viral titers at 50 ug/ml pre-treated with virus before infection and measured 24 hrs post infection by HA assay. The class given is functional, organism-based. In outline: as §4
The target in series [19] is Hemagglutinin (Influenza A virus (A/Puerto Rico/8/1934(H1N1))) (UniProt P03452). The experiment in a line: Inhibition of Influenza A virus (A/Puerto Rico/8/1934(H1N1)) Hemagglutinin expressed in African green monkey Vero cells assessed as reduction in virus-induced syncytium formation at 50 ug/ml pre-treated with trypsin followed by compound addition for 15 mins and measured after 2 hrs at pH 5 by HA syncytium assay. The class given is cell-based. In outline: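 Vero cells were transfected with PR8 HA plasmid (2 µg per well). At 16 h post-transfection, HA was cleaved with 5 µg/mL TPCK-trypsin for 15 min at 37 °C. Cells were pre-incubated with compound for 15 min at 37 °C, then exposed to pH 5.0 buffer containing compound for 10 min at 37 °C. After rinsing, cells were kept in 10% FBS medium for 2 h, stained, and syncytia imaged.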
Chain of Hemagglutinin (Influenza A virus (A/Puerto Rico/8/1934(H1N1))) (P03452 whole entry): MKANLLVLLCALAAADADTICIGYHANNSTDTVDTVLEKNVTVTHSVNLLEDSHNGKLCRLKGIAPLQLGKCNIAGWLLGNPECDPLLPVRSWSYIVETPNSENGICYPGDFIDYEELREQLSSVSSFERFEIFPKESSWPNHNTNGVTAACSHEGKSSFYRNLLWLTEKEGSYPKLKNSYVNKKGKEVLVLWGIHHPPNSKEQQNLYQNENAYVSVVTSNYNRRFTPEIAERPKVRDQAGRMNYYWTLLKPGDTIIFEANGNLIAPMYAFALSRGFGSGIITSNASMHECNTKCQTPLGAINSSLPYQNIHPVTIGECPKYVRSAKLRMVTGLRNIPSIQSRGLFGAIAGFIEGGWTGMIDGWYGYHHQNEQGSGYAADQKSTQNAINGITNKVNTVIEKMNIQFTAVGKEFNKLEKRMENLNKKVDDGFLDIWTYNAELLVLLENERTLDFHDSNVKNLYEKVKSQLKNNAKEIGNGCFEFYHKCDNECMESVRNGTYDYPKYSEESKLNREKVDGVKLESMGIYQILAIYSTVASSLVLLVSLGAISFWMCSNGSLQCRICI

The test system of series [20] is Influenza A virus. The experiment in a line: Antiviral activity against luciferase tagged Influenza A virus H5N1 pseudovirus infected in MDCK cells assessed as reduction in virus infection incubated for 48 hrs by luciferase reporter gene assay. The class given is functional, organism-based. In outline:
(§6)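 MDCK cells infected with luciferase-expressing H5N1 HA/NA pseudotyped HIV-based virus were treated with compound under four different treatment regimens. Infection was quantified by firefly luciferase glow assay.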

Series [21] relates to Influenza A virus. The experiment in a line: Antiviral activity against luciferase tagged Influenza A virus H5N1 pseudovirus infected in MDCK cells assessed as reduction in virus infection at 50 ug/ml using compound pre-treated virus for infection and measured after 48 hrs by luciferase reporter gene assay. The class given is functional, organism-based. In outline:
as §6
(In a reporter assay the amount or activity of a reporter protein is the signal.)

The structures appear in SMILES notation. Active and inactive are the calls of the source. The calls are words filed in the database; no cut-off is given here.

On to `CC(=O)c1cc(C)c(O)c(Cc2[nH]c3ccccc3c2Cc2c(O)c(C)cc(C(C)=O)c2O)c1O`, for which the IC50 (commonly the point on the concentration scale where inhibition reaches its midpoint) in the series with Influenza A virus [1] is 26.4 µM. Further, the Tmax (in general, the time from dosing to the highest level) in series [2] came out at 4 h. For the same molecule, the bioavailability – broadly, the share of a dose that reaches the circulation, judged against a reference dose that is usually intravenous – was determined as 5.7% in [3] and 1.4% in [7]. The dose excreted at 72 h in [4] came to 0.3%; in series [8], 0.004%; in [9] it was 7.2%. Also, the values for the remaining at 1 h, 2 µM in series [5], in [10] and in [11] were 0.8%, 36.6% and 71.6%, respectively. Further, the AUC(0-t) (usually exposure summed from dosing to a finite time, without extrapolation to infinity) in series [6] came to 1360 ng·h/mL. Besides, the Activity result in the series on Influenza A virus [12] is “Dose-dependent effect”; in series [14] it was “Non-Toxic”; in series [15], “Non-Toxic”; in series [16], “Non-Toxic”; in the series with Influenza A virus [20] it was “Dose-dependent effect”. Also, the result with Influenza A virus [13], in the series on Influenza A virus [17] and with Influenza A virus [18] was Active. The inhibition result (in series [19]; with Influenza A virus [21]) was “Active” each time.
